Test results taken from ChEMBL document CHEMBL1157606, “Acylated phenylethanoid oligoglycosides with hepatoprotective activity from the desert plant Cistanche tubulosa” (Bioorg Med Chem, 2010).
pIC50: −log10 of the molar value.

Key:
[1] = system: Peritoneal macrophage cell; assay: Inhibition of LPS-induced TNFalpha production in ddY mouse peritoneal macrophages; format: functional, cell-based
Outline: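 Thioglycollate-elicited peritoneal macrophages from male ddY mice, 5 × 10^5 cells/well in RPMI 1640 with 5% FBS, 1 h pre-culture, nonadherent cells washed off. Compound (DMSO, final 0.5%) added 10 min before LPS (medium containing 10 μg/mL), 4 h incubation; TNF-α in medium by ELISA.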

[2] = system: Mus musculus; assay: Hepatoprotective activity against D-galactosamine/lipopolysaccharide-induced liver injury in ddY mouse assessed as inhibition of increase in sALT level at 100 mg/kg, po administered 1 hr before D-GalN/LPS challenge measured after 10 hrs; format: functional
Outline: (§1)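 Male ddY mice (25–30 g), fasted 20 h. Sample suspended in 5% gum arabic, given orally at 10 mL/kg 1 h before i.p. D-GalN (350 mg/kg) plus LPS (10 μg/kg) in saline. Vehicle controls dosed alike. Blood from infraorbital venous plexus at 10 h; sAST and sALT by Reitman–Frankel method. Hydrocortisone as reference.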

[3] = system: L929; assay: Cytoprotective activity in mouse L929 cells assessed as inhibition of TNF-alpha-induced cytotoxicity after 44 hrs by MTT assay; format: functional, cell-based; conditions: L929, 44 h
Outline: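 L929 cells kept in MEM with 10% FBS and non-essential amino acids at 37 °C, 5% CO2; seeded 3 × 10^4 cells/well, exposed 44 h to TNF-α (20 ng/mL) with or without sample (DMSO, final 0.5%). Viability by MTT: formazan dissolved in acidic isopropanol, OD 570 nm (ref 655 nm). Inhibition % = (sample − control)/(normal − control) × 100.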

[4] = system: Mus musculus; assay: Hepatoprotective activity against D-galactosamine/lipopolysaccharide-induced liver injury in ddY mouse assessed as inhibition of increase in sALT level at 25 mg/kg, po administered 1 hr before D-GalN/LPS challenge measured after 10 hrs; format: functional; outline: as §1
[5] = system: Mus musculus; assay: Hepatoprotective activity against D-galactosamine/lipopolysaccharide-induced liver injury in ddY mouse assessed as inhibition of increase in sAST level at 25 mg/kg, po administered 1 hr before D-GalN/LPS challenge measured after 10 hrs; format: functional; outline: as §1
[6] = system: Peritoneal macrophage cell; assay: Inhibition of LPS-induced nitric oxide production in ddY mouse peritoneal macrophages; format: functional, cell-based
[7] = system: Mus musculus; assay: Hepatoprotective activity against D-galactosamine/lipopolysaccharide-induced liver injury in ddY mouse assessed as inhibition of increase in sAST level at 100 mg/kg, po administered 1 hr before D-GalN/LPS challenge measured after 10 hrs; format: functional; outline: as §1
[8] = system: Hepatocyte; assay: Hepatoprotective activity in ddY mouse primary cultured hepatocytes assessed as inhibition of D-galactosamine-induced cytotoxicity after 44 hrs by MTT assay; format: functional, cell-based
Outline: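 Hepatocytes isolated from male ddY mice (30–35 g) by collagenase perfusion; 4 × 10^4 cells/well in William's E with 10% FBS, pre-cultured 4 h at 37 °C, 5% CO2, then 44 h with D-GalN (2 mM) ± sample. MTT (4 h); formazan in isopropanol/0.04 M HCl, OD 570 nm (ref 655 nm). Inhibition % = (sample − control)/(normal − control) × 100.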

[9] = system: Mus musculus; assay: Hepatoprotective activity against D-galactosamine/lipopolysaccharide-induced liver injury in ddY mouse assessed as inhibition of increase in sAST level at 10 mg/kg, po administered 1 hr before D-GalN/LPS challenge measured after 10 hrs; format: functional; outline: as §1
[10] = system: Mus musculus; assay: Hepatoprotective activity against D-galactosamine/lipopolysaccharide-induced liver injury in ddY mouse assessed as inhibition of increase in sALT level at 10 mg/kg, po administered 1 hr before D-GalN/LPS challenge measured after 10 hrs; format: functional; outline: as §1

SMILES: C[C@@H]1O[C@@H](O[C@@H]2[C@@H](O)[C@H](OCCc3ccc(O)c(O)c3)O[C@H](CO)[C@H]2OC(=O)/C=C/c2ccc(O)c(O)c2)[C@H](O)[C@H](O)[C@H]1O [ACETOSIDE]
- pIC50 [1]: < 4.00
- inhibition in vivo at 100 mg/kg [2]: 59.5%
- IC50 [3]: 17.8 µM
- inhibition in vivo at 25 mg/kg [4]: 44.4%
- inhibition in vivo at 25 mg/kg [5]: 51.3%
- pIC50 [6]: < 4.00
- inhibition in vivo at 100 mg/kg [7]: 68.5%
- pIC50 [8]: 5.34

SMILES: C[C@H]1O[C@H](O[C@@H]2[C@@H](O)[C@H](OCCc3ccc(O)c(O)c3)O[C@H](CO[C@H]3O[C@@H](CO)[C@H](O)[C@@H](O)[C@@H]3O)[C@H]2OC(=O)/C=C/c2ccc(O)c(O)c2)[C@@H](O)[C@@H](O)[C@@H]1O [ECHINACOSIDE]
- pIC50 [1]: < 4.00
- inhibition in vivo at 100 mg/kg [2]: 52%
- IC50 [3]: 31.1 µM
- inhibition in vivo at 25 mg/kg [4]: 43.8%
- inhibition in vivo at 25 mg/kg [5]: 61.2%
- pIC50 [6]: < 4.00
- inhibition in vivo at 100 mg/kg [7]: 66.7%
- pIC50 [8]: 4.99

SMILES: C[C@]12CCC(=O)C=C1CC[C@@H]1[C@@H]2[C@@H](O)C[C@@]2(C)[C@H]1CC[C@]2(O)C(=O)CO [HYDROCORTISONE]
- inhibition in vivo at 10 mg/kg [9]: 94.2%
- inhibition in vivo at 10 mg/kg [10]: 97.7%

SMILES: C[C@@H]1O[C@@H](O[C@@H]2[C@@H](O)[C@H](OCCc3ccc(O)c(O)c3)O[C@H](COC(=O)/C=C/c3ccc(O)c(O)c3)[C@H]2O)[C@H](O)[C@H](O)[C@H]1O [ISOACTEOSIDE]
- pIC50 [1]: < 4.00
- inhibition in vivo at 100 mg/kg [2]: 58.7%
- IC50 [3]: 22.7 µM
- inhibition in vivo at 25 mg/kg [4]: 40.2%
- inhibition in vivo at 25 mg/kg [5]: 46.1%
- pIC50 [6]: < 4.00
- inhibition in vivo at 100 mg/kg [7]: 70.9%
- pIC50 [8]: 5.28

SMILES: COc1cc(C2Oc3cc([C@H]4Oc5cc(O)cc(O)c5C(=O)[C@@H]4O)ccc3OC2CO)ccc1O (stereo partly drawn) [SILIBININ]
- IC50 [3]: 60.4 µM
- pIC50 [8]: 4.41
